Test results as given in ChEMBL document CHEMBL1221191, “Inhibitors of Polo-like kinase reveal roles in spindle-pole maintenance” (Nat Chem Biol, 2006).
Values belong to the compound of their own block, whether it stands above or below them. The source made the active and inactive calls. No cut-off for these calls is given here.

How the values were obtained:
[1] = biological target: Serine/threonine-protein kinase PLK1 (Homo sapiens, UniProt P53350)
[2] = tested on: Drosophila melanogaster; assay: Inhibition of […]-mediated Asp protein recruitment in Drosophila melanogaster S2 at 20 nM in presence of high-speed supernatant of syncytial embryo cytoplasam
Method in brief: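 Centrosomes partially purified from D. melanogaster embryos were salt-stripped with 1 M KI. They were then incubated with rhodamine-labeled tubulin and high-speed embryonic cytoplasmic supernatant. The supernatant was pretreated with compound (20 nM) or 0.1% DMSO for 20 min at 25 °C. Preparations were immunostained for centrosomin, γ-tubulin, Asp and the MPM2 phosphoepitope, and microtubule nucleation was scored.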

[3] = tested on: S2; assay: Antimitotic activity against Drosophila melanogaster S2 cells cytosolic extract assessed as loss of MPM2 epitope; assay type: functional, cell-based
Method in brief: (§1)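 Centrosomes partially purified from Drosophila embryos, some stripped with 1 M KI. Compound (10 or 20 nM; 0.1% DMSO carrier) incubated 20 min at 25 °C with centrosomes or with high-speed embryonic cytoplasmic supernatant, then microtubule nucleation assayed with rhodamine-labelled tubulin. Staining for γ-tubulin, MPM2 epitope, Asp and centrosomin. MPM2 also checked by western blot of treated supernatant.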

[4] = tested on: S2; assay: Antimitotic activity against Drosophila melanogaster S2 cells assessed as nucleated microtubule at 20 nM in presence of high speed cytoplasmic supernatant; assay type: functional, cell-based
Method in brief: as §1

[5] = tested on: HeLa; assay: Antitumor activity against human HeLa cells assessed as shortened mitotic spindles at 25 uM after 24 hrs by immunostaining relative to control; assay type: functional, cell-based
Method in brief: (§2)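 HeLa cells treated 24 h with 10 or 25 μM compound or 0.1% DMSO, then fixed and stained for α-tubulin, γ-tubulin and DNA. Spindle length taken as pole-to-pole distance. Microtubule density judged from the immunostained spindles.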

[6] = biological target: RAC-alpha serine/threonine-protein kinase (Homo sapiens, UniProt P31749); assay: Inhibition of Akt
[7] = Inhibition of CamK2
[8] = tested on: S2; assay: Antimitotic activity against Drosophila melanogaster S2 cells assessed as loss of gamma-tubulin at 20 nM by immunostaining; assay type: functional, cell-based
Method in brief: as §1

[9] = biological target: Aurora kinase A (Homo sapiens, UniProt O14965); assay: Inhibition of Aurora A
[10] = biological target: CDK9/cyclin T1 (Homo sapiens, UniProt P50750); assay: Inhibition of CDK9/Cyclin T; assay type: protein-complex assay
[11] = tested on: HeLa; assay: Antitumor activity against human HeLa cells assessed as change in kinetochore microtubules density at 25 uM after 24 hrs by immunostaining relative to control; assay type: functional, cell-based
Method in brief: as §2

[12] = Antimitotic activity against Drosophila melanogaster S2 cells assessed as bipolar spindles at 10 uM after 24 hrs by immunostaining relative to control; assay type: functional
Method in brief: (§3)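 Drosophila S2 cells exposed to 10 μM (24 h, fixed) or 25 μM (added at time 0 to cells already in mitosis) of compound, with 0.1% DMSO control. Fixed cells immunostained for α-tubulin, γ-tubulin and DNA. Live cells expressing GFP-tubulin filmed by spinning-disk confocal time-lapse at 25 ± 1 °C to follow spindle behaviour.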

[13] = biological target: Mitogen-activated protein kinase 11 (Homo sapiens, UniProt Q15759); assay: Inhibition of SAPK2
[14] = biological target: Aurora kinase B (Drosophila melanogaster) (UniProt Q9VKN7); assay: Inhibition of Aurora B kinase in Drosophila melanogaster assessed as histone H3 phosphorylation at Ser10
[15] = tested on: A549; assay: Cytotoxicity against human A549 cells assessed as mitotic progression after 72 hrs by MTT assay; assay type: functional, cell-based; settings: A549, 72 h
[16] = biological target: Glycogen synthase kinase-3 alpha (Homo sapiens, UniProt P49840); assay: Inhibition of GSK3alpha
[17] = biological target: Cyclin-dependent kinase 1/cyclin B1 (Homo sapiens, UniProt P06493); assay: Inhibition of CDK1/Cyclin B; assay type: protein-complex assay
[18] = biological target: Cyclin-dependent kinase 2/cyclin A (Homo sapiens, UniProt P24941); assay: Inhibition of CDK2/Cyclin A; assay type: protein-complex assay
[19] = tested on: HT-29; assay: Cytotoxicity against human HT-29 cells assessed as mitotic progression after 72 hrs by MTT assay; assay type: functional, cell-based; settings: HT-29, 72 h
[20] = biological target: Cyclin-dependent kinase 7/ cyclin H (Homo sapiens, UniProt P50613); assay: Inhibition of CDK7/Cyclin H; assay type: protein-complex assay
[21] = tested on: S2; assay: Inhibition of Plk1 in Drosophila melanogaster S2 cells at 20 nM; assay type: cell-based
[22] = biological target: Cyclin-dependent kinase 4/cyclin D1 (Homo sapiens, UniProt P11802); assay: Inhibition of CDK4/Cyclin D1; assay type: protein-complex assay
[23] = tested on: S2; assay: Antimitotic activity against Drosophila melanogaster S2 cells assessed as collapsed spindles at 25 uM; assay type: functional, cell-based
Method in brief: as §3

[24] = tested on: S2; assay: Antimitotic activity against Drosophila melanogaster S2 cells assessed as nucleated microtubule at 20 nM; assay type: functional, cell-based
Method in brief: as §1

[25] = Inhibition of MAPK/ERK
[26] = tested on: S2; assay: Inhibition of […]-mediated gamma-TuRc recruitment in Drosophila melanogaster S2 cells at 20 nM in presence of high-speed supernatant of syncytial embryo cytoplasam; assay type: cell-based
Method in brief: as §1

[27] = biological target: Tyrosine-protein kinase ABL1 (Homo sapiens, UniProt P00519); assay: Inhibition of Abl
[28] = tested on: S2; assay: Antimitotic activity against Drosophila melanogaster S2 cells assessed as nucleated microtubule at 10 nM; assay type: functional, cell-based
Method in brief: as §1

[29] = tested on: HeLa; assay: Antitumor activity against human HeLa cells assessed as shortened mitotic spindles at 10 uM after 24 hrs by immunostaining relative to control; assay type: functional, cell-based
Method in brief: as §2

[30] = biological target: Cyclin-dependent kinase 2/cyclin E1 (Homo sapiens, UniProt P24941); assay: Inhibition of CDK2/Cyclin E; assay type: protein-complex assay
[31] = biological target: Protein kinase C alpha type (Homo sapiens, UniProt P17252); assay: Inhibition of PKCalpha
[32] = Inhibition of PKA
[33] = tested on: HeLa; assay: Cytotoxicity against human HeLa cells assessed as mitotic progression after 72 hrs by MTT assay; assay type: functional, cell-based
[34] = tested on: S2; assay: Antimitotic activity against Drosophila melanogaster S2 cells expressing GFP-tubulin assessed as abnormal spindles at 25 uM; assay type: functional, cell-based
Method in brief: as §3

[35] = Inhibition of CK2
[36] = Inhibition of P70S6K
[37] = tested on: S2; assay: Antimitotic activity against Drosophila melanogaster S2 cells assessed as loss of MPM2 epitope from centrosome at 20 nM by immunostaining; assay type: functional, cell-based
Method in brief: as §1

[38] = biological target: Tyrosine-protein kinase Yes (Homo sapiens) (UniProt P07947); assay: Residual activity of Yes at 100 uM relative to control
[39] = biological target: Fibroblast growth factor receptor 3 (Homo sapiens) (UniProt P22607); assay: Residual activity of FGFR3 at 100 uM relative to control
[40] = biological target: Tyrosine-protein kinase CSK (Homo sapiens) (UniProt P41240); assay: Inhibition of CSK at 100 uM relative to control; values are per cent of control
[41] = biological target: Protein kinase C gamma type (Homo sapiens) (UniProt P05129); assay: Residual activity of PKCgamma at 100 uM relative to control
[42] = biological target: Insulin-like growth factor 1 receptor (Homo sapiens) (UniProt P08069); assay: Residual activity of IGF-1R at 100 uM relative to control
[43] = biological target: Tyrosine-protein kinase CSK (Homo sapiens) (UniProt P41240); assay: Inhibition of CSK at 100 uM
[44] = biological target: MAP kinase-activated protein kinase 2 (Homo sapiens) (UniProt P49137); assay: Residual activity of MAPKAP-K2 at 100 uM relative to control
[45] = biological target: Mitogen-activated protein kinase 12 (Homo sapiens) (UniProt P53778); assay: Residual activity of SAPK3 at 100 uM relative to control
[46] = biological target: Mitogen-activated protein kinase 9 (Homo sapiens) (UniProt P45984); assay: Residual activity of JNK2alpha2 at 100 uM relative to control
[47] = biological target: Protein kinase C beta type (Homo sapiens) (UniProt P05771); assay: Residual activity of PKCbeta2 at 100 uM relative to control
[48] = biological target: Platelet-derived growth factor receptor alpha (Homo sapiens) (UniProt P16234); assay: Residual activity of PDGFRalpha at 100 uM relative to control
[49] = Residual activity of SAPK2b at 100 uM relative to control
[50] = biological target: Insulin receptor (Homo sapiens) (UniProt P06213); assay: Residual activity of IR at 100 uM relative to control
[51] = biological target: Serine/threonine-protein kinase Chk2 (Homo sapiens) (UniProt O96017); assay: Residual activity of Chk2 at 100 uM relative to control
[52] = biological target: Dual specificity mitogen-activated protein kinase kinase 1 (Homo sapiens) (UniProt Q02750); assay: Residual activity of MEK1 at 100 uM relative to control
[53] = biological target: Serine/threonine-protein kinase Chk1 (Homo sapiens) (UniProt O14757); assay: Residual activity of Chk1 at 100 uM relative to control
[54] = biological target: Ribosomal protein S6 kinase alpha-3 (Homo sapiens) (UniProt P51812); assay: Residual activity of Rsk2 at 100 uM relative to control
[55] = biological target: RAF proto-oncogene serine/threonine-protein kinase (Homo sapiens) (UniProt P04049); assay: Residual activity of c-RAF at 100 uM relative to control
[56] = biological target: Dual specificity mitogen-activated protein kinase kinase 6 (Homo sapiens) (UniProt P52564); assay: Residual activity of MKK6 at 100 uM relative to control
[57] = biological target: Cyclin-dependent kinase 2/cyclin E1 (Homo sapiens) (UniProt P24864+P24941); assay: Residual activity of CDK2/E at 100 uM relative to control
[58] = biological target: Ribosomal protein S6 kinase alpha-5 (Homo sapiens) (UniProt O75582); assay: Residual activity of MSK1 at 100 uM relative to control
[59] = biological target: Inhibitor of nuclear factor kappa-B kinase subunit alpha (Homo sapiens) (UniProt O15111); assay: Residual activity of IKKalpha at 100 uM relative to control

Sequence of Serine/threonine-protein kinase PLK1 (P53350 whole entry): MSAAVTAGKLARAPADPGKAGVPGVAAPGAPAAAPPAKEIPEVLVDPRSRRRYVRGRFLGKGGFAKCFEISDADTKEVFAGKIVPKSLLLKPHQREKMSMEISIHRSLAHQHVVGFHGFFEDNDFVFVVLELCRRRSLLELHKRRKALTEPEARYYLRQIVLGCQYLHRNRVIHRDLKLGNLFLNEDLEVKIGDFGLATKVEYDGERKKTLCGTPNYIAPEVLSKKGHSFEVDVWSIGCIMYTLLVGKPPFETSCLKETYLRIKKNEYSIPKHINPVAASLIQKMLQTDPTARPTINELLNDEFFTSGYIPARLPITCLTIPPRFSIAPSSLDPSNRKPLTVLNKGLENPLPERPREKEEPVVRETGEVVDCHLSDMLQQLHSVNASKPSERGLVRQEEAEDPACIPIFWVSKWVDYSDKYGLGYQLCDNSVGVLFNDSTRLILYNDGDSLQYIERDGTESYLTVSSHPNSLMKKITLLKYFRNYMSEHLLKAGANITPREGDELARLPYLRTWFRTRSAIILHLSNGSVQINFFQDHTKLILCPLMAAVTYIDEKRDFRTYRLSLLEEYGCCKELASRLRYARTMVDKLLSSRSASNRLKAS
Sequence of Cyclin-dependent kinase 4/cyclin D1 (P11802 whole entry): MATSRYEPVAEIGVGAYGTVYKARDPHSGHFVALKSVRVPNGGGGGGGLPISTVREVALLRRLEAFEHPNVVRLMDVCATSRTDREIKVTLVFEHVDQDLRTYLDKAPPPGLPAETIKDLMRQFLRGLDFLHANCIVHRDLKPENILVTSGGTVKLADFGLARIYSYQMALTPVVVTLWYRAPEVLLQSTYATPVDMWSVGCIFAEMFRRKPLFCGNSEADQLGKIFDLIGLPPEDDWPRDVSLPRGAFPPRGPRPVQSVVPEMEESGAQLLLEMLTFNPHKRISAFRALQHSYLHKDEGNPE
Sequence of Cyclin-dependent kinase 4/cyclin D1 (P24385 whole entry, further chain): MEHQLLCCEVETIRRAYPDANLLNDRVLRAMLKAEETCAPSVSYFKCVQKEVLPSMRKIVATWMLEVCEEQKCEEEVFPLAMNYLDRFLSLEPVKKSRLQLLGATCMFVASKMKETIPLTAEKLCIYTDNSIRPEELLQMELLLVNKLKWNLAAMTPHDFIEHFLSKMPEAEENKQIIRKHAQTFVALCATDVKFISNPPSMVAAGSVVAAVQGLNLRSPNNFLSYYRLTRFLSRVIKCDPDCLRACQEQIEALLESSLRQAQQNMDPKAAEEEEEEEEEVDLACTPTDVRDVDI
Sequence of CDK9/cyclin T1 (O60563 whole entry): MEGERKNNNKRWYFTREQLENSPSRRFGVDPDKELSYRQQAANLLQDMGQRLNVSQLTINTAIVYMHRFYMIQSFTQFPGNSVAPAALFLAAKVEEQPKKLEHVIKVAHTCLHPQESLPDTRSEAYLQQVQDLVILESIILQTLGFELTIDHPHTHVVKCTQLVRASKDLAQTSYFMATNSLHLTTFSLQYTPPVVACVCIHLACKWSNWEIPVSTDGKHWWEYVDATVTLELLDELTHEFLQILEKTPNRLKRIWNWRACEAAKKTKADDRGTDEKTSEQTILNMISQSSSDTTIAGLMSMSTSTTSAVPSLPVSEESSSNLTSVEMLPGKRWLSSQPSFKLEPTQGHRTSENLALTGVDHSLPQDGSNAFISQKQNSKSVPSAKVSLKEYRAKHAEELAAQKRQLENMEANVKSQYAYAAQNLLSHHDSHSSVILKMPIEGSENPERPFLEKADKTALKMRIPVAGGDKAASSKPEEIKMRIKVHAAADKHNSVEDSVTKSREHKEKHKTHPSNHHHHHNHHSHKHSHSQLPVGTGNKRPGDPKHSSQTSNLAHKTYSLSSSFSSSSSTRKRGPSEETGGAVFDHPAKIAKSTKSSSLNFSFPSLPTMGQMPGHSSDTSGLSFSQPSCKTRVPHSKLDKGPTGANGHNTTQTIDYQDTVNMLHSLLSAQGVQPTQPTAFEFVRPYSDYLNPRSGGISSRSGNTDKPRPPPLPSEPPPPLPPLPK
Sequence of CDK9/cyclin T1 (P50750 whole entry): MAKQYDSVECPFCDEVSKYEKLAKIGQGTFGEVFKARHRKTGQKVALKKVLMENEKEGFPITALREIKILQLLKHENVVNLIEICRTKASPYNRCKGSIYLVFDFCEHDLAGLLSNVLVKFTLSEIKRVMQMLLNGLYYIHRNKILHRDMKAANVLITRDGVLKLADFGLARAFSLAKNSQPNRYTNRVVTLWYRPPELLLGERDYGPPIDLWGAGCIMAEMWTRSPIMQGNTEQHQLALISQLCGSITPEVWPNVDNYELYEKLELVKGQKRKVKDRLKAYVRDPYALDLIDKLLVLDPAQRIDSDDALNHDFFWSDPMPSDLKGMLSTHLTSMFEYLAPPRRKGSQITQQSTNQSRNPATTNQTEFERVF
Sequence of Mitogen-activated protein kinase 11 (Q15759 whole entry): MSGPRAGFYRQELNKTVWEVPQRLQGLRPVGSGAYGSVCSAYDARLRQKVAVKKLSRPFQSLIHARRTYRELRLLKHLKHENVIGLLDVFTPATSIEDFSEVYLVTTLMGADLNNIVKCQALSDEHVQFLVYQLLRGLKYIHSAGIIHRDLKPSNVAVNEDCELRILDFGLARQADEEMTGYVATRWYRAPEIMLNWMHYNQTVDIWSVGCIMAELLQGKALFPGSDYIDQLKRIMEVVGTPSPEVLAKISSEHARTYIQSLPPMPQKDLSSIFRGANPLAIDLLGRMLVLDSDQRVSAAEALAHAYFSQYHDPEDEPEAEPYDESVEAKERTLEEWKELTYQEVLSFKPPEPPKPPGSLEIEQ
Sequence of Cyclin-dependent kinase 7/ cyclin H (P51946 whole entry): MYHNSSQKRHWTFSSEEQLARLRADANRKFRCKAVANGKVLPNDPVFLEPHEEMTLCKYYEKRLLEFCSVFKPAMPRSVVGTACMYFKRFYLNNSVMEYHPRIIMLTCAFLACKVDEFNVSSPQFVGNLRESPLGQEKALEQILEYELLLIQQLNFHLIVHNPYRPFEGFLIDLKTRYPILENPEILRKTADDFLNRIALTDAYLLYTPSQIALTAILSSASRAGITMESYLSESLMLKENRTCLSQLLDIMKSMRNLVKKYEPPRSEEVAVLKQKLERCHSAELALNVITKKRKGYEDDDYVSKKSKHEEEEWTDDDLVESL
Sequence of Cyclin-dependent kinase 7/ cyclin H (P50613 whole entry): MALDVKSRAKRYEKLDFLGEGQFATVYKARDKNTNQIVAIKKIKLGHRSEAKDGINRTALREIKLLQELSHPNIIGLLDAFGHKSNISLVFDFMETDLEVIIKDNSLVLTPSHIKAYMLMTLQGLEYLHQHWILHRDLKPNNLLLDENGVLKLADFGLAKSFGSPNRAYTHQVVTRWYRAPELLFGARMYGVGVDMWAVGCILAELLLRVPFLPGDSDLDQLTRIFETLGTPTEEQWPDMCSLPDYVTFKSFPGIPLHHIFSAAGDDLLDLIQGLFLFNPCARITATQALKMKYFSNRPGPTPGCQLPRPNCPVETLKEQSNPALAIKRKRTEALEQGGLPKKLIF
Sequence of Cyclin-dependent kinase 1/cyclin B1 (P06493 whole entry): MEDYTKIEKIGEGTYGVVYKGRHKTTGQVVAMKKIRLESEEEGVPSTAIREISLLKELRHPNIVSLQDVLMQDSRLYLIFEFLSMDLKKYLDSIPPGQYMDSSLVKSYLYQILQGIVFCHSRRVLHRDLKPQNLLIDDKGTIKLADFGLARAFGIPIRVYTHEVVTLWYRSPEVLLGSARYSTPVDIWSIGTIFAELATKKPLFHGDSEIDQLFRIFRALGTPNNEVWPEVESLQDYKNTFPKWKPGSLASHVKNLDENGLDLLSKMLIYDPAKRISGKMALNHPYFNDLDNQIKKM
Sequence of Cyclin-dependent kinase 1/cyclin B1 (P14635 whole entry, further chain): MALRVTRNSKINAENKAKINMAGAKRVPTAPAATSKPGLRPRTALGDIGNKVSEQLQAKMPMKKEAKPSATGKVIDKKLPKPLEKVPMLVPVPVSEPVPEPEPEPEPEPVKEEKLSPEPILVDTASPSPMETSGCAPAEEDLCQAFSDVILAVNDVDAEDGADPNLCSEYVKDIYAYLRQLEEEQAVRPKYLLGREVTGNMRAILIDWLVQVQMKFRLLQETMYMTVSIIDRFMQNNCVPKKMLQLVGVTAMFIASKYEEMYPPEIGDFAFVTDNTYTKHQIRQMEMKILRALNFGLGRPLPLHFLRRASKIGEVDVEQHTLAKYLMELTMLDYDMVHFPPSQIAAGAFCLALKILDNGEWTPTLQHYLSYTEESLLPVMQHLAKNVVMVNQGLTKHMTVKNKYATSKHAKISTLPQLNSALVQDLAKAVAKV

IC50 [1]: 25 µM
Compound: Cc1nc(N)sc1-c1ccnc(Nc2ccc(O)cc2)n1

IC50 [1]: 5 µM
Compound: Cc1nc(C)c(-c2ccnc(Nc3ccc(O)cc3)n2)s1

IC50 [1]: 10 µM
Compound: CNc1nc(C)c(-c2ccnc(Nc3ccc(O)cc3)n2)s1

inhibition [2]: inactive | IC50 [6]: > 100 µM | IC50 [7]: > 100 µM | IC50 [9]: > 100 µM | IC50 [10]: > 100 µM | IC50 [13]: > 100 µM | inhibition [14]: inactive | IC50 [16]: > 100 µM | IC50 [17]: > 100 µM | IC50 [18]: > 100 µM | IC50 [20]: > 100 µM | IC50 [22]: > 100 µM | IC50 [25]: > 100 µM | IC50 [27]: > 100 µM | IC50 [30]: > 100 µM | IC50 [31]: > 100 µM | IC50 [32]: > 100 µM | IC50 [35]: > 100 µM | IC50 [36]: > 100 µM
Compound: NC(=O)c1sc2c([N+](=O)[O-])cc(SC(F)(F)F)cc2[n+]1[O-] [CYCLAPOLIN 1]
Activity [3]: Active | Activity [4]: inactive | Activity [5]: Active | Activity [8]: Active | Activity [11]: Active | Activity [12]: 80% | IC50 [15]: 14 µM | IC50 [19]: 2.8 µM | inhibition [21]: Active | Activity [23]: Active | Activity [24]: Active | inhibition [26]: inactive | Activity [28]: inactive | Activity [29]: Active | IC50 [33]: 14 µM | Activity [34]: Active | Activity [37]: Active

residual activity [38]: 108% | IC50 [6]: > 100 µM | IC50 [7]: > 100 µM | residual activity [39]: 83% | residual activity [40]: 45% | residual activity [41]: 117% | residual activity [42]: 98% | IC50 [9]: > 100 µM | inhibition [43]: < 50% | IC50 [10]: > 100 µM | residual activity [44]: 96% | residual activity [45]: 120% | IC50 [13]: > 100 µM | residual activity [46]: 106% | residual activity [47]: 82% | IC50 [16]: > 100 µM | residual activity [48]: 108% | IC50 [17]: > 100 µM | IC50 [18]: > 100 µM | residual activity [49]: 94% | IC50 [20]: > 100 µM | IC50 [22]: > 100 µM | IC50 [25]: > 100 µM | IC50 [27]: > 100 µM | residual activity [50]: 107% | residual activity [51]: 97% | residual activity [52]: 96% | residual activity [53]: 111% | residual activity [54]: 105% | IC50 [30]: > 100 µM | residual activity [55]: 108% | IC50 [31]: > 100 µM | residual activity [56]: 88% | IC50 [32]: > 100 µM | residual activity [57]: 88% | residual activity [58]: 106% | residual activity [59]: 115% | IC50 [35]: > 100 µM | IC50 [36]: > 100 µM
Compound: NC(=O)c1sc2c([N+](=O)[O-])cc(C(F)(F)F)cc2[n+]1[O-] [CYCLAPOLIN 9]
IC50 [15]: 24.8 µM | IC50 [19]: 7.7 µM | IC50 [33]: 6.6 µM

Compound: NNC(=O)c1sc2c([N+](=O)[O-])cc(C(F)(F)F)cc2[n+]1[O-] [CYCLAPOLIN 10]
IC50 [15]: 72.1 µM | IC50 [19]: 50.5 µM | IC50 [33]: 53.6 µM
